These results are taken from ChEMBL document CHEMBL5696442, “Discovery of type II inhibitors of TGFβ-activated kinase 1 (TAK1) and mitogen-activated protein kinase kinase kinase kinase 2 (MAP4K2)” (J Med Chem, 2015).

Activity calls are given as the source filed them. The rule behind the calls is not given here.

Assay [1] addresses Calcium/calmodulin-dependent protein kinase type II subunit gamma (Homo sapiens) (UniProt Q13555). In words: Inhibition of CaMK2g Lys1 labeling site harbouring KTSTQEYAAKIINTKK in human A-375 cells at 0.5 uM by KiNativ Profiling analysis relative to control. It counts as cell-based.
Assay [2] addresses Glycogen synthase kinase-3 alpha (Homo sapiens) (UniProt P49840). As to the kind of experiment: Inhibition of GSK3A Lys2 labeling site in human A-375 cells at 0.5 uM by KiNativ Profiling analysis relative to control. Type of assay: cell-based.
Assay [3] concerns the target Tyrosine-protein kinase JAK1 (Homo sapiens) (UniProt P23458). In words: Inhibition of JAK1 domain2 ACT labeling site in human A-375 cells at 0.5 uM by KiNativ Profiling analysis relative to control. It counts as cell-based.
The target of assay [4] is cAMP-dependent protein kinase catalytic subunit alpha (Homo sapiens) (UniProt P17612). As to the kind of experiment: Inhibition of PKAC alpha (unknown origin) at 1 uM by Ambit Kinomescan binding assay relative to control. Put shortly: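 In vitro ATP-site competition binding assay against a panel of over 420 kinases (KinomeScan), with compound tested at 10 or 1 μM.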

For assay [5], the target named is T1, Scaffold protein ILK (Homo sapiens) (UniProt Q13418).
T1 sequence (whole entry): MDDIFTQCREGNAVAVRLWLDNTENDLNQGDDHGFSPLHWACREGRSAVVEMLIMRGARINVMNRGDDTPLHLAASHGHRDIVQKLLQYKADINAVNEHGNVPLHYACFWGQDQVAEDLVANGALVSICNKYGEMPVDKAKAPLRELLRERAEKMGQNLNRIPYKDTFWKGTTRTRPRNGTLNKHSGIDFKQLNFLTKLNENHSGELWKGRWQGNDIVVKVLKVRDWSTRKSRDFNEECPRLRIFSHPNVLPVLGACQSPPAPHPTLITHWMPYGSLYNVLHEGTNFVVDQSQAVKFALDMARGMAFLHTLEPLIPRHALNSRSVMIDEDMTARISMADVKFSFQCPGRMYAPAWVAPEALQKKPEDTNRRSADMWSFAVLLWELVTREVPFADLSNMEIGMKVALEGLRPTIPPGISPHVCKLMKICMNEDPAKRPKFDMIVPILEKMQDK
In words: Inhibition of ILK Protein Kinase Domain in human A-375 cells at 0.05 uM by KiNativ Profiling analysis relative to control. It counts as cell-based.

The target in assay [6] is RAC-gamma serine/threonine-protein kinase (Homo sapiens) (UniProt Q9Y243). In words: Inhibition of AKT3 (unknown origin) at 1 uM by Ambit Kinomescan binding assay relative to control.
RAC-gamma serine/threonine-protein kinase (Homo sapiens), sequence (Q9Y243 whole entry): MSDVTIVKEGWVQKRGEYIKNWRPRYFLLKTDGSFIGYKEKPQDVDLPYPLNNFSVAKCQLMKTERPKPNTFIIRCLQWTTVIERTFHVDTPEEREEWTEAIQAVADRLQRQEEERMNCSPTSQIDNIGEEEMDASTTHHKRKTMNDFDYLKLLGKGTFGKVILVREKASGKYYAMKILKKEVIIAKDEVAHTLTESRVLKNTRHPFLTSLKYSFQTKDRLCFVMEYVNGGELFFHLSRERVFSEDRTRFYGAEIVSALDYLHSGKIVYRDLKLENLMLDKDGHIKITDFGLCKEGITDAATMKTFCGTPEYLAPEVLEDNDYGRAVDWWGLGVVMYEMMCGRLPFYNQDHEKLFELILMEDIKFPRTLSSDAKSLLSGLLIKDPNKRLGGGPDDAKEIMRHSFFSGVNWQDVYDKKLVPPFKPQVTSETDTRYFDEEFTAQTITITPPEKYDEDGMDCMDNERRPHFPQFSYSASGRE
The target of assay [7] is T2, Serine/threonine-protein kinase LATS1 (Homo sapiens) (UniProt O95835).
T2 sequence (whole entry): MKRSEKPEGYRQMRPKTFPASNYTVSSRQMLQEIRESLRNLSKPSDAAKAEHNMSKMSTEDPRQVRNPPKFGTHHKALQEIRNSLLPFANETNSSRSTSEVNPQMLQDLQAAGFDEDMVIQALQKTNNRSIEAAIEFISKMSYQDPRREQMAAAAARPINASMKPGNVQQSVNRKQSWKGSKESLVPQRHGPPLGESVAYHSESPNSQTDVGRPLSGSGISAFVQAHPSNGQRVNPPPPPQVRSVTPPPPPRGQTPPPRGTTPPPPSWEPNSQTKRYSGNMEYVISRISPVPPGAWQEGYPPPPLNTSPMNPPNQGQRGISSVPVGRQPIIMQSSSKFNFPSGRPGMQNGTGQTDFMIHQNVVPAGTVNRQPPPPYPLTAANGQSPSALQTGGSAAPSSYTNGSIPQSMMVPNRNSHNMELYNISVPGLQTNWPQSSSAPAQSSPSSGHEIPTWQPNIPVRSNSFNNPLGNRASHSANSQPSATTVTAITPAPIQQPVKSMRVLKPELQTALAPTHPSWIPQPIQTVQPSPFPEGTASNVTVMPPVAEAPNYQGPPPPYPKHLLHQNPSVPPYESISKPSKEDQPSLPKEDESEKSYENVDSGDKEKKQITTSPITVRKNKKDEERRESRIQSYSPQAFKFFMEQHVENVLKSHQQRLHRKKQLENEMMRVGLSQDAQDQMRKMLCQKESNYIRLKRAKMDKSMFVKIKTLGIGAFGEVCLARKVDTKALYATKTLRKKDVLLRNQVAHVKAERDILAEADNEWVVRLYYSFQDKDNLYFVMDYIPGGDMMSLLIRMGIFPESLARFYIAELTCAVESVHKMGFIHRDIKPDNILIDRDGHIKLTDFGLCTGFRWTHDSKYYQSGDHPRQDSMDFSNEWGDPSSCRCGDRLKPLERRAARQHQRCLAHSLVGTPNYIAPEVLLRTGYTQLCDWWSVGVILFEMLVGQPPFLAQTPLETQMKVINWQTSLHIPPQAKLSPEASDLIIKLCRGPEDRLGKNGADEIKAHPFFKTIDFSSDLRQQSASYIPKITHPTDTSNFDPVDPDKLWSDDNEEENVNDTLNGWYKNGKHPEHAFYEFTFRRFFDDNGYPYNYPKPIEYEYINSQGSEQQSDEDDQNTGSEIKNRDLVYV
As to the kind of experiment: Inhibition of LATS1 (unknown origin) at 10 uM by Ambit Kinomescan binding assay.

The target in assay [8] is Activin receptor type-1 (Homo sapiens) (UniProt Q04771). In words: Inhibition of ACVR1 (unknown origin) at 10 uM by Ambit Kinomescan binding assay.
Activin receptor type-1 (Homo sapiens), sequence (Q04771 whole entry): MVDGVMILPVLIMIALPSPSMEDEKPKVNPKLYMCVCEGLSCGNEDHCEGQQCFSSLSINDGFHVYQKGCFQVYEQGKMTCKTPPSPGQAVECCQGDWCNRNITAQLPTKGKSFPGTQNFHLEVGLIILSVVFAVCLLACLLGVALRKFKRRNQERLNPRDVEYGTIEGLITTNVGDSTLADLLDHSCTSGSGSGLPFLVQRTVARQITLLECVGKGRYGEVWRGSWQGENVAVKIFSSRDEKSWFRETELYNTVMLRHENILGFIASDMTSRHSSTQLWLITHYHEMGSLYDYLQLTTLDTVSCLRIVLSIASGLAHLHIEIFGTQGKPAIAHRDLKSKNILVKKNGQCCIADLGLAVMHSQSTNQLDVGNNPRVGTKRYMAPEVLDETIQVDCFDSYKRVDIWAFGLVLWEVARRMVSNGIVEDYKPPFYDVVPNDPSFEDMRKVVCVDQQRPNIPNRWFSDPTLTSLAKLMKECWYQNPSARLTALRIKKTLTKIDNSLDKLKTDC
For assay [9], the target named is Serine/threonine-protein kinase SIK1 (Homo sapiens) (UniProt P57059). As to the kind of experiment: Inhibition of SIK1 K2 labeling site in human Huh-7 cells at 10 uM by KiNativ Profiling analysis relative to control. It counts as cell-based.
Serine/threonine-protein kinase SIK1 (Homo sapiens), sequence (P57059 whole entry): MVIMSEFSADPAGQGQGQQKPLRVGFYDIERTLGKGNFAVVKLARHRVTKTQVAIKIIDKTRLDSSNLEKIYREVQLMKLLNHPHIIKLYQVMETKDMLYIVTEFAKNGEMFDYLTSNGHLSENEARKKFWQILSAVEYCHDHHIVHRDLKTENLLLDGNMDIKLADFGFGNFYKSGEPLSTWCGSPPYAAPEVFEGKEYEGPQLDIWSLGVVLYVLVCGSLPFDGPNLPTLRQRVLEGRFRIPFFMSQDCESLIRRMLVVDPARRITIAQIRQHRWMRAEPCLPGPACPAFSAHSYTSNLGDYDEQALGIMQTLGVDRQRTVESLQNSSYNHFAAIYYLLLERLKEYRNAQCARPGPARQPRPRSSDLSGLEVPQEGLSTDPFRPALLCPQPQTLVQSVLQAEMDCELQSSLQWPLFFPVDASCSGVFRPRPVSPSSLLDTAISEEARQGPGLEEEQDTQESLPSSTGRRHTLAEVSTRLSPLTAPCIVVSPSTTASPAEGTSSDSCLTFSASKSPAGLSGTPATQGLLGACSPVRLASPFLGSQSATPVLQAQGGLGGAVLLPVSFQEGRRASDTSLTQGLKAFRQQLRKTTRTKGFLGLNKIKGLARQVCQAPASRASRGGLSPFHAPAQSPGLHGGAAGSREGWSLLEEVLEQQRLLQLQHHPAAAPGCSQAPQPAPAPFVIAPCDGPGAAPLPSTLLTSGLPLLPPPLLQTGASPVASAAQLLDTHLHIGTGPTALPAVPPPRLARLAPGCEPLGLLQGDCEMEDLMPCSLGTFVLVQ
The target in assay [10] is Cyclin-dependent kinase 5 (Homo sapiens) (UniProt Q00535). As to the kind of experiment: Inhibition of CDK5 (unknown origin) at 10 uM by Ambit Kinomescan binding assay relative to control.
Cyclin-dependent kinase 5 (Homo sapiens), sequence (Q00535 whole entry, looked up, the tested form may be a part): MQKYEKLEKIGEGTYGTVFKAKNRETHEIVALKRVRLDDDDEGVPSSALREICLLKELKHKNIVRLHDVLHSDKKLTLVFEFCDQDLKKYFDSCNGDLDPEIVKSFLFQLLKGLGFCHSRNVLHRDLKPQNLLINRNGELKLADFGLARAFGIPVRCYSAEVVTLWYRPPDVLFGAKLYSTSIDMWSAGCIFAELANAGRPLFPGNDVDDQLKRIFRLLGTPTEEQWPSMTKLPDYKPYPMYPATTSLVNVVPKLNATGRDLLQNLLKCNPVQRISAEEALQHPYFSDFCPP
Assay [11] deals with Ribosomal protein S6 kinase alpha-1 (Homo sapiens) (UniProt Q15418). In words: Inhibition of RSK1 domain1 Lys1 labeling site in human A-375 cells at 0.5 uM by KiNativ Profiling analysis relative to control. It counts as cell-based.
Assay [12] addresses PKC alpha and beta-2 (Homo sapiens) (UniProt P17252+P05771). In words: Inhibition of PKCalpha/beta K2 labeling site in human Huh-7 cells at 1 uM by KiNativ Profiling analysis relative to control. It counts as cell-based.
The subject of assay [13] is Epidermal growth factor receptor (Homo sapiens), P00533 [G719S]. In words: Inhibition of EGFR G719S mutant (unknown origin) at 10 uM by Ambit Kinomescan binding assay relative to control.
Assay [14] in a line: Inhibition of KHS1/2 K2 labeling site in human Huh-7 cells at 10 uM by KiNativ Profiling analysis relative to control. The conditions noted are these: condition cancer.
Assay [15] deals with Serine/threonine-protein kinase 10 (Homo sapiens) (UniProt O94804). As to the kind of experiment: Inhibition of LOK Lys2 labeling site harbouring IIHRDLKAGNVLMTLEGDIR in human Huh-7 cell lysate at 1 uM by KiNativ Profiling analysis relative to control. It counts as subcellular.
In assay [16] the target is 5'-AMP-activated protein kinase catalytic subunit alpha-1 (Homo sapiens) (UniProt Q13131). In words: Inhibition of AMPKa1 Lys2 labeling site in human Huh-7 cell lysate at 1 uM by KiNativ Profiling analysis relative to control. Type of assay: subcellular.

Tyrosine-protein kinase JAK1 (Homo sapiens), sequence (P23458 whole entry, the tested form may be a part): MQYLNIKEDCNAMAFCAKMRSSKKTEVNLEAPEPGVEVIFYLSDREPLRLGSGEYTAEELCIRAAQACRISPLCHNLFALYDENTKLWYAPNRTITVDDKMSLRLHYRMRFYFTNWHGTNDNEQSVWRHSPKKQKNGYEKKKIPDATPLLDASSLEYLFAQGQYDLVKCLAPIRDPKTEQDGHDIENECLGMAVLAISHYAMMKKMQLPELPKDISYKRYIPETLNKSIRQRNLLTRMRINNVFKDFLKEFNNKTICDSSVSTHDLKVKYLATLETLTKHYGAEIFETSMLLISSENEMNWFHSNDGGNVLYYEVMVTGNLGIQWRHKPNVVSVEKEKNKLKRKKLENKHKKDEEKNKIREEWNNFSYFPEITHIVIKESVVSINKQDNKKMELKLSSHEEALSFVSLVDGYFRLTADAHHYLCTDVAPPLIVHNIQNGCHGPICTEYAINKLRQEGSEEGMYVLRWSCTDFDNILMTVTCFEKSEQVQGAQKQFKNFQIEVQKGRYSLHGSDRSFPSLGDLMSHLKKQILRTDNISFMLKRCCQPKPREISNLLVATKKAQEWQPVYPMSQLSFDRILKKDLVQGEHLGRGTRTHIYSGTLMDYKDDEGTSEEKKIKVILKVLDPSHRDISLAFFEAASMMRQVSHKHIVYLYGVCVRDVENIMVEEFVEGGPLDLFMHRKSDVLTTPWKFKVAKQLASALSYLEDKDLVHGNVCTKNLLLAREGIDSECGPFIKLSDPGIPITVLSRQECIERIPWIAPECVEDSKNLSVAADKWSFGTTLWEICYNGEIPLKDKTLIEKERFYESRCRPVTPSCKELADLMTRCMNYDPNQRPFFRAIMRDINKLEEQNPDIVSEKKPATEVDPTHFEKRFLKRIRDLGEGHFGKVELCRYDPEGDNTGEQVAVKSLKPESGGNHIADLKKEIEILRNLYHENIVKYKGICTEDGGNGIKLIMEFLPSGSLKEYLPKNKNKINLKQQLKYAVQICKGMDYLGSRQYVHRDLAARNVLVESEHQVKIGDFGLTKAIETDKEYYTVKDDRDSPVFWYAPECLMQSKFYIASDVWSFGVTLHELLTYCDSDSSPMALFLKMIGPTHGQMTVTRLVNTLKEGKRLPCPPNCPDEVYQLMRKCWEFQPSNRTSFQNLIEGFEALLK
Epidermal growth factor receptor (Homo sapiens), P00533 [G719S], sequence (P00533 whole entry G719S): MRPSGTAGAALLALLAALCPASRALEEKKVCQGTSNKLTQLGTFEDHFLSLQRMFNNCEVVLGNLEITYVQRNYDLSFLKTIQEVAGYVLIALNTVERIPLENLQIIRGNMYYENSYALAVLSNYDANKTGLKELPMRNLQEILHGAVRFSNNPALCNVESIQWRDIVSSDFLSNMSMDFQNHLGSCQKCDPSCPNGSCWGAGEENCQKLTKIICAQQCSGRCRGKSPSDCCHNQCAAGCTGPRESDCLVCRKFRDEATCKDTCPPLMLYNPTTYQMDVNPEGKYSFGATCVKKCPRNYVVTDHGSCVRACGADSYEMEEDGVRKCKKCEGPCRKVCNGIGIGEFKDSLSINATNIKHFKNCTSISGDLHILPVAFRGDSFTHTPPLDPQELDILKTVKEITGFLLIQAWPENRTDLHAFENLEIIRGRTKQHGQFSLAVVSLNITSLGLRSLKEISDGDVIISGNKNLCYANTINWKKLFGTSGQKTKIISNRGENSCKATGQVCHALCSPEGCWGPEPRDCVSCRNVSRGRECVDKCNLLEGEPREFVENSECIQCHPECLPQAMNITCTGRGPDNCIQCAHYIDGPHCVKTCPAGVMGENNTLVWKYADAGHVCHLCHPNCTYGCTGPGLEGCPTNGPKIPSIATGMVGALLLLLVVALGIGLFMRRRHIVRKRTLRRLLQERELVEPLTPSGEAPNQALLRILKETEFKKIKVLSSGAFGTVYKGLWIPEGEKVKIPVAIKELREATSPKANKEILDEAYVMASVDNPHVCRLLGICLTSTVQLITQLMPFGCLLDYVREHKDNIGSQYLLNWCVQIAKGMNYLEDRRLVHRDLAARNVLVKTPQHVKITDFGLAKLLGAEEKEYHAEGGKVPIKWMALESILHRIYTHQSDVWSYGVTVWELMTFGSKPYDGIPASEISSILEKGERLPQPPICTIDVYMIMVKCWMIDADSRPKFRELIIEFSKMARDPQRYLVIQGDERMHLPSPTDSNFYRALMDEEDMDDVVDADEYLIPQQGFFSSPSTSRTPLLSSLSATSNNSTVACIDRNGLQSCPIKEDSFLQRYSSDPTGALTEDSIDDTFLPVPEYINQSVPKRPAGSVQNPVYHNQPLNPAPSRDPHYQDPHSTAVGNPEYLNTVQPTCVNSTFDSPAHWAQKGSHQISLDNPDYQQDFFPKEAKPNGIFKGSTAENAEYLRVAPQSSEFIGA
Glycogen synthase kinase-3 alpha (Homo sapiens), sequence (P49840 2-483 limits assumed): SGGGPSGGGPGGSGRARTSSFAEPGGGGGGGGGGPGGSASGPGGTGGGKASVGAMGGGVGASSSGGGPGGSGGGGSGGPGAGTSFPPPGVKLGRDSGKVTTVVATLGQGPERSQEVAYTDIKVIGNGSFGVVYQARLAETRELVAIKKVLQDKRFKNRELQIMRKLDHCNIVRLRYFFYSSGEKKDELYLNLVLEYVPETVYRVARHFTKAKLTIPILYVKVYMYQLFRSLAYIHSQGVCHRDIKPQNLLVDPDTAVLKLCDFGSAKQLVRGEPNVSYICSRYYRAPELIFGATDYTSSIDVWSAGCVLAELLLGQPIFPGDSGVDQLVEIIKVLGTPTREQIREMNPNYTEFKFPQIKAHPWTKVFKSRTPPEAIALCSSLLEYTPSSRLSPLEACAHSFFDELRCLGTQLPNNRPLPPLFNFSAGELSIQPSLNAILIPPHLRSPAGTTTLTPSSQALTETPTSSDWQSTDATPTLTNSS

For `CCN1CCN(Cc2ccc(NC(=O)c3ccc(C)c(/C=C/c4cnc5[nH]ccc5c4OC)c3)cc2C(F)(F)F)CC1`, the inhibition in assay [1] is 13%; in [2], 11.4%; in [3], 5%; in assay [4] it was 84%; in assay [5] it was -9.6%; in assay [6] it was 100%.

Take `CCN1CCN(Cc2ccc(NC(=O)c3ccc(C)c(Oc4ccnc5[nH]ccc45)c3)cc2C(F)(F)F)CC1`: the inhibition entry in assay [7] and in assay [8] was “inactive” each time. Further, the inhibition in assay [9] was 6.6%; in assay [10], 19%; in assay [11], -0.7%; in assay [12], 8.8%; in assay [13], 14%. The inhibition at 10 µM in assay [14] amounted to 6.6%.

`CNc1cc(Oc2cc(C(=O)Nc3cc(N4CCN(C)CC4)cc(C(F)(F)F)c3)ccc2C)ncn1`: the inhibition in assay [15] came to 12.3%; in [16], 0.5%.

One may read the inhibition as the relative decrease from the control value, in per cent.
